Screens as filed in PubChem.
Shown are actives, neighbours in structure and some others; about 1.4% of the full set was active somewhere.
JMJD2C inh – inhibitors of GASC-1 histone demethylase, primary screen, biochemical, fluorescence, DELFIA europium | Lysine-specific demethylase 4C (Homo sapiens), Q9H3R0 | GST-JMJD2C(1-420) H3K9me3 demethylation | inhibition, % at 2.35 µM | actives 0.069% (n = 330,000) | AID 2099, 2009;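 active means more than half of a compound's replicate wells show inhibition beyond 50%, single wells judged on their own value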;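 further: signal counts dimethyl H3K9 product captured on neutravidin plate; 0% = median of DMSO wells and 100% = 0.3 times that DMSO median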
Target sequence (Q9H3R0 1-420 limits assumed): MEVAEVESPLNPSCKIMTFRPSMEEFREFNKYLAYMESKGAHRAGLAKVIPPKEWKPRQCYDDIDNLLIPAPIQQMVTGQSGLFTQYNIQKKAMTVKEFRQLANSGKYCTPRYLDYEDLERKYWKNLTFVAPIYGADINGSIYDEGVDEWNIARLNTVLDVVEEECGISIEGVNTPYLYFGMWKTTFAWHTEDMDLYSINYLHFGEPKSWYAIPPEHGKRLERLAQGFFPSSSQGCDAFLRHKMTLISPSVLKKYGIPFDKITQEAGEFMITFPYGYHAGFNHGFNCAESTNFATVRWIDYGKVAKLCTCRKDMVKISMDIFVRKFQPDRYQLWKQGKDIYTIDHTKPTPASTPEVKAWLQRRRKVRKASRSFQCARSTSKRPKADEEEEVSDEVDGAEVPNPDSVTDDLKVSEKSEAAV
T cell HTS – modulators of CD8 T cell-vesicle binding, primary screen, mouse 2C CD8+ T cells, flow cytometry; 2C CD8+ T cell-vesicle binding; stronger effect = lower value; AID 2052, 2009; actives 0.068% (n = 330,000); response (vesicle binding), % at 7 µM;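 active means response, share of CD8 T cells binding vesicles, and their 90th percentile fluorescence all below set limits, cut at about 80% in these data, passing the limit was not always enough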;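 further: values below 100% mean blocked vesicle binding to the CD8+ T cells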
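Assay system – 2C mouse CD8+ T cells · Also added – QL9-loaded Drosophila micro-vesicles · Timing – Cell–vesicle co-incubation 1.5 h at 37 °C, staining 20 min on ice · Signal – flow cytometry of vesicle-bound cells · Measure – percent CD8+ FL2 mean versus row control · Controls – Peptide-free naked vesicles (low) and QL9 vesicles with 0.7% DMSO vehicle (high)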
Mot1-301 SUMO – yeast Mot1-301 growth rescue at high temperature, primary screen, SUMOylation pathway inhibitor project, S. cerevisiae, ATP luminescence, 38.5C | S. cerevisiae Mot1-301 growth rescue; percent above DMSO median, 100 means doubled | growth rescue, % at 18.8 µM | actives 1% (n = 320,000) | AID 2716, 2010;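 active means every valid replicate shows activation above 250% relative to neutral control wells; inactive means the rest, any valid replicate at or below 250%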;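 further: OY570 slx delta 5 strain wells were the positive control but not used for scaling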
HIF activator – HIF pathway transcriptional activators, primary screen, cell-based, U2OS HRE-luciferase, luminescence. U2OS HRE-luciferase reporter; normalized: DMSO 0%, desferrioxamine 100%. activation, % at 7.5 µM (by protocol). actives 0.32% (n = 300,000);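 active means mean activation of at least 10% of the iron chelator positive control signal, with at least half of replicates also reaching 10%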
* = called active by the depositor; i = inactive; / = not tested or not shown.

SMILES	JMJD2C inh	T cell HTS	Mot1-301 SUMO	HIF activator
O=C(Cn1nc(-c2ccc(Cl)cc2)ccc1=O)NCC1COCCO1 (centres undefined)	71*	227	18	-1
CC(=O)N1c2ccc(S(=O)(=O)NCCC(=O)N(C)Cc3ccccc3)cc2CC1C (centres undefined)	1	213	1	/
CC(=O)Nc1ccc2nc(NC(=O)COc3ccccc3C)sc2c1	-13	335	0	12*
CCC1COCCS(=O)(=O)N1Cc1cccc(C(F)(F)F)c1 (centres undefined)	-7	830	-21	0
Cc1sc2nc(CN3CCOCC3)nc(NS(=O)(=O)c3cc(Cl)ccc3Cl)c2c1C	56*	347	-23	/
CC(=NCc1ccco1)c1c(C)[nH]n(-c2nc3ccccc3s2)c1=O	0	958	353*	-1
CCOC(=O)c1cc2sc(C)cc2n1CC(=O)Nc1cccc(C)c1C	4	196	125	0
Cc1nn(-c2ccccc2)c(NC(=O)c2cccs2)c(-c2ccccc2Cl)c1=O	/	312	2	/
CCCOc1ccccc1NC(=O)CC1Nc2ccccc2NC1=O (centres undefined)	0	268	9	0
CN(CC(=O)Nc1ccc(F)c(F)c1F)C(=O)C1CCCC1	/	330	/	/
CCN(CC)c1ccc(NC(=O)C2=CC=CN3CCS(=O)(=O)N=C23)cc1	6	0.0*	-4	/
O=c1c(O)cccc2cc(O)c(O)c(O)c12	87*	205	-2	0
COc1ccc(NC(=O)C(=O)NNC(=O)c2ccc(Cl)cc2Cl)cc1	2	394	-9	512*
CCc1ccc(NC(=O)Cn2c3[n+](c4c(F)c(F)ccc42)CCCCC3)cc1	12	168	708*	0
C=CCN(C(=O)CNC(=O)c1ccco1)C(C(=O)NC1CCCCC1)c1ccc(F)cc1 (centres undefined)	13	221	/	0
CC1CN(c2ccccc2)CCN1Cc1nc(Cc2ccccc2)no1 (centres undefined)	3	193	-6	0
OCC1OC(n2cnc3c(NCCc4ccccc4)ncnc32)C(O)C1O (centres undefined)	4	85	317*	1
CCOc1ccc(C2C(C(=O)c3ccco3)=C(O)C(=O)N2CCN2CCOCC2)cc1 (centres undefined)	-4	255	3	0
C=C(C(=O)Oc1c(C(C)(C)C)cccc1C(C)(C)C)c1ccccc1	6	405	-2	/
N#C/C(=C\c1ccc([N+](=O)[O-])o1)C(=O)Nc1ccc(F)cc1	1	156	323*	1
CCN(CC)S(=O)(=O)c1ccc(N/N=C/c2ccc(O)cc2O)nc1	-35	235	-22	117*
CNC(=O)c1cc2cc(OC)ccc2oc1=O	-4	394	4	0
Clc1ccc(CSc2ccc(-c3ccccn3)nn2)cc1	20	344	-27	24*
Cc1cc(OC(=O)c2cccs2)ccc1C(C)C	-7	169	14	0
Cc1ccc2c(=O)n3c(nc2c1)C(CC(C)C)NC(=O)c1ccc(Cl)cc1-3 (centres undefined)	7	597	10	/
SMILES	JMJD2C inh	T cell HTS	Mot1-301 SUMO	HIF activator
Oc1ccc(CN2CCC(Cc3ccccc3)CC2)c2cccnc12	-10	/	/	18*
CCN(C(=O)CN1CCCCC1)c1c(N)n(Cc2ccccc2)c(=O)[nH]c1=O	4	445	11	/
CCCOc1ccc(NC(=O)CC2Nc3ccccc3NC2=O)cc1 (centres undefined)	-9	101	571*	0
CCOC(=O)c1c(NC(=O)CN2C(=O)NC3(CCCC3)C2=O)sc(C)c1CC	-1	554	-14	-13
COc1ccc(OC)c(NC(=O)Cc2coc3ccc4ccccc4c23)c1	26	432	497*	0
O=C(O)CCCCCn1c(SCc2cc(=O)n3cc(Cl)ccc3n2)nc2ccsc2c1=O	1	251	-3	-4
COc1ccc(S(=O)(=O)N2CCC(c3cc(-c4cccc5ccccc45)n[nH]3)CC2)cc1	1	357	-14	11*
CCC(=O)NC(=S)Nc1ccc(NC(=O)c2cccc([N+](=O)[O-])c2C)cc1	-4	251	290	15*
